Results published in ChEMBL document CHEMBL6115024 (J Med Chem, 2025).
pEC50: −log10 of the molar value. Each block holds one compound with its values, some of them ahead of it. Calls of active or inactive are those of the source. The calls are words filed in the database; no cut-off is given here.

Legend:
[1] = target: T1, Glucagon-like peptide 1 receptor (Homo sapiens, UniProt P43220); experiment: Agonist activity at GLP-1 receptor (unknown origin) overexpressed in CHO-K1 cells assessed as cAMP production incubated for 30 mins in presence of HSA by HitHunter cAMP assay; assay type: functional, cell-based
T1 sequence (P43220 whole entry): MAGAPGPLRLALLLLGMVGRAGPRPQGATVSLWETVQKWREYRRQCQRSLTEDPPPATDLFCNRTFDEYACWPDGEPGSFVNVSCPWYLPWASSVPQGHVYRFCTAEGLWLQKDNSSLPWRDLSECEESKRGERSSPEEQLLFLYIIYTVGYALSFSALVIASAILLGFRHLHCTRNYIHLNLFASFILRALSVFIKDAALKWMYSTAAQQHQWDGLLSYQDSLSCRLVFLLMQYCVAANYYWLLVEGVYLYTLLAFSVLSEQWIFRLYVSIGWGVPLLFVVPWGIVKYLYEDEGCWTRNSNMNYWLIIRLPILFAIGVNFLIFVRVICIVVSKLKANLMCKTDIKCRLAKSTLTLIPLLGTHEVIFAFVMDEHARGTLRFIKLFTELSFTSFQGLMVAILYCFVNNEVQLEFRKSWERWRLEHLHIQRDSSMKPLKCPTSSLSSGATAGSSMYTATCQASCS

[2] = target: T1, Glucagon-like peptide 1 receptor; experiment: Agonist activity at GLP-1 receptor (unknown origin) overexpressed in CHO-K1 cells assessed as cAMP production incubated for 30 mins by HitHunter cAMP assay; assay type: functional, cell-based
Albumin = Albumin (Homo sapiens, UniProt P02768); experiment: Binding affinity to CM5-chip immobilized human serum albumin assessed as fold change in equilibrium association constant by SPR analysis relative to semaglutide
Chain of Albumin (P02768 whole entry): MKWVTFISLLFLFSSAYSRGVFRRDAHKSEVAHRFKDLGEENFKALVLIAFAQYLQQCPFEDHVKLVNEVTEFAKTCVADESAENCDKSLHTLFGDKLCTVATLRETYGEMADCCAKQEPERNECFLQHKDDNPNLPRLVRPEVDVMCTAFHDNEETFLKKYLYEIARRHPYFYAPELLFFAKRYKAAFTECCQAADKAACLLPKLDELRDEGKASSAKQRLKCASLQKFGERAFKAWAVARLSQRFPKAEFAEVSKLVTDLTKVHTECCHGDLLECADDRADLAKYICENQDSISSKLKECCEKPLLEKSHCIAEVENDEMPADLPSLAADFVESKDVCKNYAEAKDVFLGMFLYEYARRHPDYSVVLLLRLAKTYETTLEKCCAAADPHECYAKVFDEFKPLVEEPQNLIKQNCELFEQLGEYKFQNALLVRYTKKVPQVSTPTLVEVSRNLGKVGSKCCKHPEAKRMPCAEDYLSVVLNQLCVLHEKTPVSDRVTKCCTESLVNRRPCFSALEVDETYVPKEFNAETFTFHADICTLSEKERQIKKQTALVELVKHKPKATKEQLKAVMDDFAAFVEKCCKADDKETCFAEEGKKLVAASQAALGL

Mus musculus [3] = experiment: Induction of glycemic control in db/db mouse assessed as reduction in […] in liver at 10 to 30 nmol/kg, sc treated for 8 weeks administered on every 2 days by H and E staining based analysis; assay type: functional, organism-based; conditions: dose 10-30 nmol/kg
Mus musculus [4] = experiment: Induction of glycemic control in diet-induced obese C57BL/6 mouse assessed as increase in proportion of small adipocytes at 3 to 100 nmol/kg, sc treated for 40 days administered on every 4 days by H and E staining based analysis; assay type: functional, organism-based; conditions: dose 3-100 nmol/kg, time 40.0 day
Procedure, shortened: (§1)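 Male C57BL/6 mice fed 45% kcal fat diet from 6 to 18–20 weeks old, kept on diet, given sc PBS (100 μL) or 3–100 nmol/kg every 4 days for 40 days; glucose monitored; body weight, composition, blood chemistry and H&E histology of fixed liver and iWAT assessed post-treatment.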

Mus musculus [5] = experiment: Induction of glycemic control in db/db mouse assessed as reduction in large lipid droplets in liver at 10 to 30 nmol/kg, sc treated for 8 weeks administered on every 2 days by H and E staining based analysis; assay type: functional, organism-based; conditions: dose 10-30 nmol/kg
Procedure, shortened: (§2)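 After 8 weeks of sc dosing (10 or 30 nmol/kg every 2 days) of db/db mice, liver and iWAT fixed in 4% paraformaldehyde, paraffin-embedded, sectioned and H&E stained; adipocyte area and diameter distributions and liver steatosis, hypertrophy, ballooning scored.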

Mus musculus [6] = experiment: Induction of glycemic control in diet-induced obese C57BL/6 mouse assessed as reduction in fat mass at 3 to 100 nmol/kg, sc treated for 40 days administered on every 4 days; assay type: functional, organism-based; conditions: dose 3-100 nmol/kg, time 40.0 day; procedure, shortened: as §1
Mus musculus [7] = experiment: Induction of glycemic control in diet-induced obese C57BL/6 mouse assessed as decrease in proportion of large adipocytes at 3 to 100 nmol/kg, sc treated for 40 days administered on every 4 days by H and E staining based analysis; assay type: functional, organism-based; conditions: dose 3-100 nmol/kg, time 40.0 day; procedure, shortened: as §1
Mus musculus [8] = experiment: Induction of glycemic control in db/db mouse assessed as reduction in polyphagia at 10 to 30 nmol/kg, sc treated for 8 weeks administered on every 2 days; assay type: functional, organism-based; conditions: dose 10-30 nmol/kg
Procedure, shortened: (§3)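 db/db mice dosed sc with PBS or 10 or 30 nmol/kg every 2 days for 8 weeks; body weight, food and water intake recorded every 2 days; on day 59 heart, liver, iWAT and BAT excised and weighed; mean ± SEM, ANOVA with multiple comparisons.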

Mus musculus [9] = experiment: Induction of glycemic control in diet-induced obese C57BL/6 mouse assessed as reduction in blood glucose level at 30 nmol/kg, sc treated for 40 days administered on every 4 days relative to control; assay type: functional, organism-based; conditions: time 40.0 day
Mus musculus [10] = experiment: Induction of glycemic control in db/db mouse assessed as reduction in proportion of iWAT weight to total body weight at 10 to 30 nmol/kg, sc treated for 8 weeks administered on every 2 days; assay type: functional, organism-based; conditions: dose 10-30 nmol/kg; procedure, shortened: as §3
Mus musculus [11] = experiment: Effect on brown adipose tissue weight in db/db mouse at 10 to 30 nmol/kg, sc treated for 8 weeks administered on every 2 days; assay type: functional, organism-based; conditions: dose 10-30 nmol/kg; procedure, shortened: as §3
Mus musculus [12] = experiment: Inhibition of fatty liver in GAN-DIO-NASH C57BL/6JNarl mouse assessed as improvement in liver health at 30 nmol/kg, sc qd for 70 days; assay type: functional, organism-based; conditions: time 70.0 day
Procedure, shortened: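 Male GAN-DIO-NASH mice on GAN diet dosed daily with PBS or 5–30 nmol/kg for 10 weeks; body weight, fat mass and ALT on days 0 and 70, liver H&E at 20×, liver triglycerides post-treatment; mean ± SEM, ANOVA or Student's t test.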

Pancreatic islet = experiment: Induction of insulin secretion in C57BL6/J mouse pancreatic islet at 10 to 100 nM incubated for 24 hrs in presence of 2.5 mM glucose by ELISA; assay type: functional, cell-based; conditions: dose 10-100 nM
Mus musculus [13] = experiment: Effect on liver weight in db/db mouse at 10 to 30 nmol/kg, sc treated for 8 weeks administered on every 2 days; assay type: functional, organism-based; conditions: dose 10-30 nmol/kg; procedure, shortened: as §3
Mus musculus [14] = experiment: Induction of glycemic control in db/db mouse assessed as reduction in blood glucose level at 30 nmol/kg, sc measured after 48 hrs; assay type: functional, organism-based
Mus musculus [15] = experiment: Induction of glycemic control in db/db mouse assessed as reduction in blood glucose level at 1 to 100 nmol/kg, sc measured upto 120 hrs; assay type: functional, organism-based
Procedure, shortened: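 db/db mice, three per dose group, got a single sc dose of 1, 3, 10, 30 or 100 nmol/kg, with a PBS control. Blood glucose was measured before dosing and at multiple time points after. EC50 was derived from the dose–response profiles by nonlinear regression. Mean ± SEM.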

Mus musculus [16] = experiment: Induction of glycemic control in db/db mouse assessed as reduction in macrovesicular steatosis in liver at 10 to 30 nmol/kg, sc treated for 8 weeks administered on every 2 days by H and E staining based analysis; assay type: functional, organism-based; conditions: dose 10-30 nmol/kg; procedure, shortened: as §2
Mus musculus [17] = experiment: Effect on ALT level in diet-induced obese C57BL/6 mouse at 3 to 100 nmol/kg, sc treated for 40 days administered on every 4 days; assay type: functional, organism-based; conditions: dose 3-100 nmol/kg, time 40.0 day
Mus musculus [18] = experiment: Induction of glycemic control in db/db mouse assessed as reduction in microvesicular steatosis in liver at 10 to 30 nmol/kg, sc treated for 8 weeks administered on every 2 days by H and E staining based analysis; assay type: functional, organism-based; conditions: dose 10-30 nmol/kg; procedure, shortened: as §2
Mus musculus [19] = experiment: Induction of glycemic control in db/db mouse assessed as reduction in blood glucose level administered subcutaneously measured upto 120 hrs; assay type: functional, organism-based; conditions: dose 1-100 nmol/kg, route sc
Mus musculus [20] = experiment: Blood glucose lowering effect in db/db mouse assessed as blood glucose level at 30 nmol/kg, sc treated for 8 weeks administered on every 2 days (reference value: 17 to 30 mmol/L); assay type: functional
Mus musculus [21] = experiment: Induction of glycemic control in db/db mouse assessed as reduction in polydipsia at 10 to 30 nmol/kg, sc treated for 8 weeks administered on every 2 days; assay type: functional, organism-based; conditions: dose 10-30 nmol/kg; procedure, shortened: as §3
Mus musculus [22] = experiment: Induction of glycemic control in diet-induced obese C57BL/6 mouse assessed as decrease in total cholesterol level at 100 nmol/kg, sc treated for 40 days administered on every 4 days; assay type: functional, organism-based; conditions: time 40.0 day; procedure, shortened: as §1
Mus musculus [23] = experiment: Effect on heart weight in db/db mouse at 10 to 30 nmol/kg, sc treated for 8 weeks administered on every 2 days; assay type: functional, organism-based; conditions: dose 10-30 nmol/kg; procedure, shortened: as §3
Mus musculus [24] = experiment: Induction of glycemic control in diet-induced obese C57BL/6 mouse assessed as increase in lean mass at 3 to 100 nmol/kg, sc treated for 40 days administered on every 4 days; assay type: functional, organism-based; conditions: dose 3-100 nmol/kg, time 40.0 day; procedure, shortened: as §1
Mus musculus [25] = experiment: Induction of glycemic control in db/db mouse assessed as reduction in hepatocyte ballooning at 10 to 30 nmol/kg, sc treated for 8 weeks administered on every 2 days by H and E staining based analysis; assay type: functional, organism-based; conditions: dose 10-30 nmol/kg; procedure, shortened: as §2

Compound: CCCCCCCCCCCCCCCC(=O)N[C@@H](CCC(=O)NCCCC[C@@H](NC(=O)CCOCCOCCOCCOCCNC(=O)CCc1cn(CC(=O)N[C@@H](CCC(=O)NCCCC[C@H](NC(=O)[C@H](C)NC(=O)[C@H](C)NC(=O)[C@H](CCC(N)=O)NC(=O)CNC(=O)[C@H](CCC(=O)O)NC(=O)[C@H](CC(C)C)NC(=O)[C@H](Cc2ccc(O)cc2)NC(=O)[C@H](CO)NC(=O)[C@H](CO)NC(=O)[C@@H](NC(=O)[C@H](CC(=O)O)NC(=O)[C@H](CO)NC(=O)[C@@H](NC(=O)[C@H](Cc2ccccc2)NC(=O)[C@@H](NC(=O)CNC(=O)[C@H](CCC(=O)O)NC(=O)C(C)(C)NC(=O)[C@@H](N)Cc2cnc[nH]2)[C@@H](C)O)[C@@H](C)O)C(C)C)C(=O)N[C@@H](CCC(=O)O)C(=O)N[C@@H](Cc2ccccc2)C(=O)N[C@H](C(=O)N[C@@H](C)C(=O)N[C@@H](Cc2c[nH]c3ccccc23)C(=O)N[C@@H](CC(C)C)C(=O)N[C@H](C(=O)N[C@@H](CCCNC(=N)N)C(=O)NCC(=O)N[C@@H](CCCNC(=N)N)C(=O)NCC(=O)O)C(C)C)[C@@H](C)CC)C(=O)O)nn1)C(=O)NCCOCCOCCOCCOCCC(=O)N[C@H](CCCCNC(=O)CC[C@@H](NC(=O)CCCCCCCCCCCCCCCCC(=O)O)C(=O)O)C(=O)O)C(=O)O
pEC50 [1]: 7.36
pEC50 [2]: 9.04

fold change (FC) (Albumin): 8
Compound: CCCCCCCCCCCCCCCC(=O)N[C@@H](CCC(=O)NCCCC[C@H](NC(=O)CCOCCOCCOCCOCCNC(=O)CCc1cn(CC(=O)N[C@@H](CCC(=O)NCCCC[C@H](NC(=O)[C@H](C)NC(=O)[C@H](C)NC(=O)[C@H](CCC(N)=O)NC(=O)CNC(=O)[C@H](CCC(=O)O)NC(=O)[C@H](CC(C)C)NC(=O)[C@H](Cc2ccc(O)cc2)NC(=O)[C@H](CO)NC(=O)[C@H](CO)NC(=O)[C@@H](NC(=O)[C@H](CC(=O)O)NC(=O)[C@H](CO)NC(=O)[C@@H](NC(=O)[C@H](Cc2ccccc2)NC(=O)[C@@H](NC(=O)CNC(=O)[C@H](CCC(=O)O)NC(=O)[C@H](C)NC(=O)[C@@H](N)Cc2cnc[nH]2)[C@@H](C)O)[C@@H](C)O)C(C)C)C(=O)N[C@@H](CCC(=O)O)C(=O)N[C@@H](Cc2ccccc2)C(=O)N[C@H](C(=O)N[C@@H](C)C(=O)N[C@@H](Cc2c[nH]c3ccccc23)C(=O)N[C@@H](CC(C)C)C(=O)N[C@H](C(=O)N[C@@H](CCCNC(=N)N)C(=O)NCC(=O)N[C@@H](CCCNC(=N)N)C(=O)NCC(=O)O)C(C)C)[C@@H](C)CC)C(=O)O)nn1)C(=O)NCCOCCOCCOCCOCCC(=O)N[C@@H](CCCCNC(=O)CC[C@H](NC(=O)CCCCCCCCCCCCCCC)C(=O)O)C(=O)OC)C(=O)O

Activity (Mus musculus [3]): Active
pEC50 (Mus musculus [15]): 8.03
Compound: CC[C@H](C)[C@H](NC(=O)[C@H](Cc1ccccc1)NC(=O)[C@H](CCC(=O)O)NC(=O)[C@H](CCCCNC(=O)COCCOCCNC(=O)COCCOCCNC(=O)CC[C@H](NC(=O)CCCCCCCCCCCCCCCCC(=O)O)C(=O)O)NC(=O)[C@H](C)NC(=O)[C@H](C)NC(=O)[C@H](CCC(N)=O)NC(=O)CNC(=O)[C@H](CCC(=O)O)NC(=O)[C@H](CC(C)C)NC(=O)[C@H](Cc1ccc(O)cc1)NC(=O)[C@H](CO)NC(=O)[C@H](CO)NC(=O)[C@@H](NC(=O)[C@H](CC(=O)O)NC(=O)[C@H](CO)NC(=O)[C@@H](NC(=O)[C@H](Cc1ccccc1)NC(=O)[C@@H](NC(=O)CNC(=O)[C@H](CCC(=O)O)NC(=O)C(C)(C)NC(=O)[C@@H](N)Cc1cnc[nH]1)[C@@H](C)O)[C@@H](C)O)C(C)C)C(=O)N[C@@H](C)C(=O)N[C@@H](Cc1c[nH]c2ccccc12)C(=O)N[C@@H](CC(C)C)C(=O)N[C@H](C(=O)N[C@@H](CCCNC(=N)N)C(=O)NCC(=O)N[C@@H](CCCNC(=N)N)C(=O)NCC(=O)O)C(C)C
Activity (Mus musculus [4]): inactive
Activity (Mus musculus [5]): Active
Activity (Mus musculus [6]): inactive
Activity (Mus musculus [7]): inactive
Activity (Mus musculus [8]): Active
Activity (Mus musculus [9]): inactive
Activity (Mus musculus [10]): Active
Activity (Mus musculus [11]): No effect
inhibition (Mus musculus [12]): Active
Activity (Pancreatic islet): inactive
Activity (Mus musculus [13]): No effect
Activity (Mus musculus [14]): inactive
Activity (Mus musculus [16]): Active
Activity (Mus musculus [17]): No effect
Activity (Mus musculus [18]): Active
Activity (Mus musculus [19]): Dose-dependent-effect
Activity (Mus musculus [20]): 17.7 mmol/L
Activity (Mus musculus [21]): Active
Activity (Mus musculus [22]): Active
Activity (Mus musculus [23]): No effect
Activity (Mus musculus [24]): inactive
Activity (Mus musculus [25]): Active
